Source: the RNAGym collection of RNA variant scans (doi:10.1126/science.aae0568)
Fewer inactive variants are shown than the library holds.

B1: tRNA (parent)
chain: GUUCCGUUGGCGUAAUGGUAACGCGUCUCCCUCCUAAGGAGAAGACUGCGGGUUCGAGUCCCGUACGGAACG

Variants of: B1
Experiment: yeast fitness relative to wild type (ratio to wild type); higher = fitter; tRNA-Arg(CCU), competitive growth, 37 C, YPD
Summary of the method: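 Gene amplicons from the start population and from each of six end populations were read by 100-nucleotide paired-end sequencing. Those end populations came from pooled Saccharomyces cerevisiae strains carrying tRNA-Arg(CCU) gene variants at the native locus, competed in YPD at 37°C for 24 hours. Fitness relative to wild type was worked out from changes in genotype frequencies. Genotypes needed ≥ 100 starting reads, and estimates < 0.5 were set to 0.5.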
Variant G25A A43U G56A has a yeast fitness of 0.718.
Work on C24U C33A U47C yielded a yeast fitness of 0.516.
C24U C61G C66U A69U gave a yeast fitness of 0.539.
Work on C24U C30U G58C A70G yielded a yeast fitness of no more than 0.5.
With C24U C30U C34U G52A the yeast fitness was no more than 0.5.
C24U C55G C61G gave a yeast fitness of no more than 0.5.
In the case of C24U C34G C62U, the yeast fitness is reported as 0.584.
Variant C24U C29U A36C A42U A57U has a yeast fitness of 0.518.
Variant G25A A42U A43C G44A C49A C55G has a yeast fitness of no more than 0.5.
C24U C29U A42G U59A C61U gave a yeast fitness of no more than 0.5.
Variant C24U C34U C49U C61U has a yeast fitness of no more than 0.5.
In the case of C24U C33G C34U C62U, the yeast fitness is reported as no more than 0.5.
Variant C24U G44A U54G G67A has a yeast fitness of no more than 0.5.
G25A C27G C29G C46A A65G C66U gave a yeast fitness of no more than 0.5.
Variant C24U U32A C33G C60U A69G has a yeast fitness of no more than 0.5.
For C24U U26G U35A C62A, the yeast fitness was no more than 0.5.
For C24U G67C G68A, the yeast fitness was 0.587.
C24U C34U C46A G67A gave a yeast fitness of no more than 0.5.
C24U C31U U54A showed a yeast fitness of no more than 0.5.
Work on C24U G48A C62G A69U yielded a yeast fitness of 0.606.
G25A C27G G41C gave a yeast fitness of 0.671.
C24U C60G A70C showed a yeast fitness of 0.562.
Variant C24U C31A C34A G56C has a yeast fitness of no more than 0.5.
C24U A42G A70C gave a yeast fitness of 0.642.
With C24U C30A C55U the yeast fitness was no more than 0.5.
Work on C24U C31A C33A C34U C46A yielded a yeast fitness of no more than 0.5.
G25A A45G A65G gave a yeast fitness of 0.823.
Variant C24U U47A C66U has a yeast fitness of no more than 0.5.
G25A A36U C49U showed a yeast fitness of 0.545.
In the case of C24U C61U U64C, the yeast fitness is reported as 0.697.
For G25A A37G, the yeast fitness was 0.699.
G25A A37U gave a yeast fitness of 0.652.
In the case of G25A A37C, the yeast fitness is reported as 0.757.
For C24U A45U A57C G68A, the yeast fitness was no more than 0.5.
Work on C24U C46U A70U yielded a yeast fitness of 0.75.
C24U A43G A69U showed a yeast fitness of 0.819.
Work on C24U U26C A65C yielded a yeast fitness of 0.695.
Work on G25A A69C yielded a yeast fitness of 1.02.
Work on C24U G44A U54C yielded a yeast fitness of 0.726.
With G25A A45G G48A G50C A69C the yeast fitness was no more than 0.5.
For C24U A40G G58C, the yeast fitness was 0.579.
Variant C24U C31A U54G has a yeast fitness of 0.75.
In the case of C24U C34U, the yeast fitness is reported as 0.688.
With C24U C34G the yeast fitness was 0.72.
Variant C24U U47C U59C has a yeast fitness of 0.684.
Variant C24U U32A C33G has a yeast fitness of no more than 0.5.
With C24U C34U A69C the yeast fitness was 0.502.
Work on C24U C31U A42G yielded a yeast fitness of 0.574.
For C24U U26A U28G U54G C61U, the yeast fitness was no more than 0.5.
Variant C24U C34U A57U C60U has a yeast fitness of no more than 0.5.
With C24U U26G C61G the yeast fitness was no more than 0.5.
C24U C60G A65U showed a yeast fitness of no more than 0.5.
Work on C24U U28C G52C C60G yielded a yeast fitness of 0.524.
With C24U C29A U32A C46G A57C the yeast fitness was 0.5.
Variant C24U C29G G38C A42C has a yeast fitness of no more than 0.5.
For C24U C33U G44C, the yeast fitness was 0.633.
Work on G25A A40C C46U A69C yielded a yeast fitness of 0.764.
Variant C24U C31G C33U U59A C62U has a yeast fitness of no more than 0.5.
Work on C24U C29U A42G U59C yielded a yeast fitness of no more than 0.5.
With C24U C33G U53C C55U A70G the yeast fitness was no more than 0.5.
For C24U U35G A42G G51A, the yeast fitness was no more than 0.5.
In the case of G25A A45C U53C C55U G56C, the yeast fitness is reported as no more than 0.5.
Work on G25A A37U G56A C66U yielded a yeast fitness of no more than 0.5.
C24U U32G A69C A70U gave a yeast fitness of no more than 0.5.
C24U U32A G38A A57U showed a yeast fitness of no more than 0.5.
C24U C30U A57G C66U gave a yeast fitness of 0.538.
In the case of C24U U59A C62A A69C, the yeast fitness is reported as 0.552.
Work on C24U G63U yielded a yeast fitness of 0.627.
In the case of C24U C34U G41A, the yeast fitness is reported as 0.539.
In the case of C24U C27U A43C, the yeast fitness is reported as 1.04.
Variant C24U C34G G51A has a yeast fitness of 0.663.
Work on C24U C33U G41A C61U yielded a yeast fitness of no more than 0.5.
Variant C24U C46U has a yeast fitness of 0.983.
For C24U C46G, the yeast fitness was 1.01.
With C24U C46A the yeast fitness was 0.925.
C24U U35G C46A gave a yeast fitness of no more than 0.5.
In the case of C24U U32C A43U, the yeast fitness is reported as 0.768.
C24U C29U A42G C55U gave a yeast fitness of no more than 0.5.
C24U A45G A65G gave a yeast fitness of 0.757.
C24U A57C C60U G67C gave a yeast fitness of no more than 0.5.
Variant C24U C30U G38C has a yeast fitness of 0.55.
For G25A A40C C46U C55U, the yeast fitness was 0.672.
C24U C30A A65G gave a yeast fitness of no more than 0.5.
C24U C62A showed a yeast fitness of 0.684.
With C24U G38C G52C the yeast fitness was no more than 0.5.
Variant G25A A37C C62U has a yeast fitness of 0.924.
G25A A45U A69U gave a yeast fitness of 0.806.
C24U A43U U47G G67A showed a yeast fitness of 0.53.
With C24U G44C C62U the yeast fitness was 0.784.
With C24U A43U C55G the yeast fitness was 0.588.
C24U U47C gave a yeast fitness of 0.997.
Variant C24U A43U U47C has a yeast fitness of 0.794.
For G25A A65U, the yeast fitness was 0.981.
Work on C24U U26G A43G yielded a yeast fitness of 0.727.
For C24U C31U, the yeast fitness was 0.96.
In the case of C24U C31G, the yeast fitness is reported as 0.845.
C24U C31A C34U gave a yeast fitness of no more than 0.5.
C24U A45G G68C gave a yeast fitness of 0.641.
C24U A43U gave a yeast fitness of 1.01.
For G25A A40C A70U, the yeast fitness was 0.625.
Work on C24U C30U C31G A57G yielded a yeast fitness of 0.576.
C24U C55G C66A gave a yeast fitness of no more than 0.5.
With C24U C31U C49U the yeast fitness was 0.874.
Variant C24U C33U G48A C61U has a yeast fitness of no more than 0.5.
Work on C24U U59A C66U yielded a yeast fitness of 0.565.
With C24U C29U C31G the yeast fitness was 0.806.
Variant G25A C29A A57C A70G has a yeast fitness of no more than 0.5.
Variant G25A C27U A36U has a yeast fitness of 0.53.
For C24U C31G C46U, the yeast fitness was 0.562.
Work on C24U C31G A65U yielded a yeast fitness of 0.508.
C24U C31U G68U gave a yeast fitness of 0.544.
For C24U C31U C49U A70U, the yeast fitness was 0.64.
Variant C24U U35C G38C has a yeast fitness of 0.677.
C24U G38C C62G showed a yeast fitness of 0.623.
In the case of C24U C33U, the yeast fitness is reported as 0.747.
Variant C24U C61G has a yeast fitness of 0.598.
With C24U C61U the yeast fitness was 0.881.
Variant C24U C61A has a yeast fitness of 0.612.
Variant C24U C34U G58A has a yeast fitness of no more than 0.5.
For C24U C31G G44A, the yeast fitness was 0.508.
G25A C29U A45U G58C gave a yeast fitness of 0.772.
Work on C24U A70U yielded a yeast fitness of 0.881.
For G25A C27G C60A A70U, the yeast fitness was no more than 0.5.
Variant C24U A45U C55U G67U has a yeast fitness of no more than 0.5.
C24U G48U showed a yeast fitness of 0.783.
C24U U26A G68A gave a yeast fitness of 0.604.
With G25A A36G the yeast fitness was 0.962.
With C24U A45U the yeast fitness was 0.919.
Variant C24U C55A U59G A65C has a yeast fitness of no more than 0.5.
In the case of C24U C34G G56A, the yeast fitness is reported as no more than 0.5.
For C24U G51A A57U, the yeast fitness was no more than 0.5.
Variant C24U A42U G52A has a yeast fitness of 0.563.
In the case of C24U G44A C55G G56A A57U, the yeast fitness is reported as 0.79.
Variant G25A C27U U53C A70G has a yeast fitness of no more than 0.5.
Variant C24U G48C C62A has a yeast fitness of 0.579.
Variant C24U A43U U47G U53C has a yeast fitness of no more than 0.5.
Work on C24U A45C C61G yielded a yeast fitness of no more than 0.5.
G25A A36G A45C showed a yeast fitness of 0.929.
With C24U C66G G68C the yeast fitness was no more than 0.5.
Variant C24U C29U C30A has a yeast fitness of 0.706.
For C24U U26G, the yeast fitness was 0.987.
With C24U U26A the yeast fitness was 0.938.
Work on C24U U26C yielded a yeast fitness of 0.986.
With G25A A45G G50C A69C the yeast fitness was 0.526.
Work on C24U C33G C34U yielded a yeast fitness of 0.672.
Variant C24U U53A C66U has a yeast fitness of 0.55.
C24U C55G A70U gave a yeast fitness of 0.698.
Variant G25A A40U C61U has a yeast fitness of 0.669.
In the case of C24U A42U G52C G63A, the yeast fitness is reported as no more than 0.5.
Work on G25A A42U yielded a yeast fitness of 0.813.
With G25A A42G the yeast fitness was 0.89.
Variant C24U C49U U64A has a yeast fitness of no more than 0.5.
Work on G25A A43C A70G yielded a yeast fitness of 0.745.
Variant C24U U28G C33G C34U A36G A40G A70C has a yeast fitness of no more than 0.5.
Work on C24U G52A A57C yielded a yeast fitness of no more than 0.5.
With C24U A43C A57C the yeast fitness was no more than 0.5.
C24U G41A C61G showed a yeast fitness of 0.587.
For G25A C29G A45C C46G, the yeast fitness was no more than 0.5.
In the case of C24U U35C C55G A70U, the yeast fitness is reported as 0.569.
Work on C24U C66U yielded a yeast fitness of 0.794.
Variant C24U G68A has a yeast fitness of 0.697.
Work on C24U C34U C46A yielded a yeast fitness of no more than 0.5.
For C24U C34U C46U, the yeast fitness was no more than 0.5.
C24U C46G C49A C61U gave a yeast fitness of no more than 0.5.
In the case of C24U A57G C61G, the yeast fitness is reported as no more than 0.5.
With G25A A43G C49U the yeast fitness was 0.94.
G25A A37U G41A C62G gave a yeast fitness of no more than 0.5.
